Results reported in ChEMBL document CHEMBL1949496, “Synthesis of [¹⁸F]-labeled (2-(2-fluoroethoxy)ethyl)triphenylphosphonium cation as a potential agent for myocardial imaging using positron emission tomography” (Bioorg Med Chem Lett, 2012).

Tests used:
H9c2 [1] = experiment: Cellular uptake in rat H9c2 cells after 0.5 to 2 hrs by gamma counting in presence of CCCP; assay type: ADME, cell-based
Method in brief: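 H9c2 cells incubated with radiotracer at 37 °C for 0.5, 1 or 2 h in the presence of 0.5 µM protonophore CCCP, which abolishes mitochondrial membrane potential. Uptake expressed as percentage of applied radioactivity; means ± SD of three measurements.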

Heart [2] = experiment: Drug uptake in Sprague-Dawley rat heart at 37 MBq, iv after 0.5 hrs by micro PET analysis; assay type: ADME, organism-based; conditions: in vivo
Method in brief: (§1)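 Rats received the tracer intravenously and were imaged by micro-PET in coronal view at 0.5 h and 1.0 h after injection.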

Spleen = experiment: Biodistribution in BALB/c mouse spleen at 7.4 MBq, iv after 30 mins by gamma counting; assay type: ADME, organism-based; conditions: in vivo, 0.5 h
Method in brief: (§2)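 Tracer given intravenously to BALB/c mice; animals sampled at 10, 30, 60 and 120 min after injection. Organ radioactivity expressed as percentage of injected dose per gram of tissue (% ID/g), n = 12.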

Nucleic Acid [3] = experiment: Ratio of drug level in BALB/c mouse heart to liver at 7.4 MBq, iv after 10 mins by gamma counter; assay type: ADME, organism-based; conditions: in vivo
Method in brief: (§3)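 Normal BALB/c mice were given the 18F tracer by i.v. injection. Tissues were sampled at 10, 30, 60 and 120 min. Activity is expressed as % injected dose per gram of tissue (n = 12), and organ ratios were taken from these values.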

Nucleic Acid [4] = experiment: Ratio of drug level in BALB/c mouse heart to liver at 7.4 MBq, iv after 60 mins by gamma counter; assay type: ADME, organism-based; conditions: in vivo, 1 h; method in brief: as §3
Intestine = experiment: Biodistribution in BALB/c mouse intestine at 7.4 MBq, iv after 10 mins by gamma counting; assay type: ADME, organism-based; conditions: in vivo; method in brief: as §2
H9c2 [5] = experiment: Cellular uptake in rat H9c2 cells after 0.5 hrs by gamma counting; assay type: ADME, cell-based; conditions: h9c2, 0.5 h
Method in brief: (§4)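 Radiotracer incubated with H9c2 cells at 37 °C for 0.5, 1 or 2 h. Uptake expressed as percentage of applied radioactivity; means ± SD of three measurements.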

Stomach [6] = experiment: Biodistribution in BALB/c mouse stomach at 7.4 MBq, iv after 120 mins by gamma counting; assay type: ADME, organism-based; conditions: in vivo, 2 h; method in brief: as §2
H9c2 [7] = experiment: Cellular uptake in rat H9c2 cells after 2 hrs by gamma counting; assay type: ADME, cell-based; conditions: h9c2, 2 h; method in brief: as §4
Muscle tissue [8] = experiment: Biodistribution in BALB/c mouse normal muscle at 7.4 MBq, iv after 60 mins by gamma counting; assay type: ADME, organism-based; conditions: in vivo, 1 h; method in brief: as §2
Pancreas [9] = experiment: Biodistribution in BALB/c mouse pancreas at 7.4 MBq, iv after 120 mins by gamma counting; assay type: ADME, organism-based; conditions: in vivo, 2 h; method in brief: as §2
Nucleic Acid [10] = experiment: Ratio of drug uptake in rat H9c2 cells to mouse NIH3T3 cells after 0.5 to 2 hrs by gamma counting; assay type: ADME, cell-based
Bone = experiment: Biodistribution in BALB/c mouse bone at 7.4 MBq, iv after 10 mins by gamma counting; assay type: ADME, organism-based, Bone element; conditions: in vivo; method in brief: as §2
Nucleic Acid [11] = experiment: Ratio of drug level in BALB/c mouse heart to lung at 7.4 MBq, iv after 30 mins by gamma counter; assay type: ADME, organism-based; conditions: in vivo, 0.5 h; method in brief: as §3
[12] = Drug uptake in Sprague-Dawley rat myocardium at 37 MBq, iv up to 1 hr by micro PET analysis; assay type: ADME, organism-based; conditions: in vivo; method in brief: as §1
Kidney [13] = experiment: Biodistribution in BALB/c mouse kidney at 7.4 MBq, iv after 30 mins by gamma counting; assay type: ADME, organism-based; conditions: in vivo, 0.5 h; method in brief: as §2
Liver [14] = experiment: Biodistribution in BALB/c mouse liver at 7.4 MBq, iv after 120 mins by gamma counting; assay type: ADME, organism-based; conditions: in vivo, 2 h; method in brief: as §2
Lung = experiment: Biodistribution in BALB/c mouse lung at 7.4 MBq, iv after 10 mins by gamma counting; assay type: ADME, organism-based; conditions: in vivo; method in brief: as §2
Stomach [15] = experiment: Biodistribution in BALB/c mouse stomach at 7.4 MBq, iv after 30 mins by gamma counting; assay type: ADME, organism-based; conditions: in vivo, 0.5 h; method in brief: as §2
Stomach [16] = experiment: Biodistribution in BALB/c mouse stomach at 7.4 MBq, iv after 60 mins by gamma counting; assay type: ADME, organism-based; conditions: in vivo, 1 h; method in brief: as §2
Nucleic Acid [17] = experiment: Ratio of drug level in BALB/c mouse heart to lung at 7.4 MBq, iv after 120 mins by gamma counter; assay type: ADME, organism-based; conditions: in vivo, 2 h; method in brief: as §3
Stomach [18] = experiment: Biodistribution in BALB/c mouse stomach at 7.4 MBq, iv after 10 mins by gamma counting; assay type: ADME, organism-based; conditions: in vivo; method in brief: as §2
Pancreas [19] = experiment: Biodistribution in BALB/c mouse pancreas at 7.4 MBq, iv after 60 mins by gamma counting; assay type: ADME, organism-based; conditions: in vivo, 1 h; method in brief: as §2
Nucleic Acid [20] = experiment: Ratio of drug level in BALB/c mouse heart to lung at 7.4 MBq, iv after 10 mins by gamma counter; assay type: ADME, organism-based; conditions: in vivo; method in brief: as §3
Muscle tissue [21] = experiment: Biodistribution in BALB/c mouse normal muscle at 7.4 MBq, iv after 10 mins by gamma counting; assay type: ADME, organism-based; conditions: in vivo; method in brief: as §2
Kidney [22] = experiment: Biodistribution in BALB/c mouse kidney at 7.4 MBq, iv after 10 mins by gamma counting; assay type: ADME, organism-based; conditions: in vivo; method in brief: as §2
Heart [23] = experiment: Drug uptake in Sprague-Dawley rat heart at 37 MBq, iv after 1 hr by micro PET analysis; assay type: ADME, organism-based; conditions: in vivo; method in brief: as §1
Muscle tissue [24] = experiment: Biodistribution in BALB/c mouse normal muscle at 7.4 MBq, iv after 30 mins by gamma counting; assay type: ADME, organism-based; conditions: in vivo, 0.5 h; method in brief: as §2
Liver [25] = experiment: Biodistribution in BALB/c mouse liver at 7.4 MBq, iv after 30 mins by gamma counting; assay type: ADME, organism-based; conditions: in vivo, 0.5 h; method in brief: as §2
Blood = experiment: Biodistribution in BALB/c mouse blood at 7.4 MBq, iv after 30 mins by gamma counting; assay type: ADME, organism-based; conditions: in vivo, 0.5 h; method in brief: as §2
Heart [26] = experiment: Biodistribution in BALB/c mouse heart at 7.4 MBq, iv after 30 mins by gamma counting; assay type: ADME, organism-based; conditions: in vivo, 0.5 h; method in brief: as §2

What does the source list for `[18F]CCOCC[P+](c1ccccc1)(c1ccccc1)c1ccccc1`?
Drug uptake (H9c2 [1]): Not Active; Drug uptake (Heart [2]): Active; Drug uptake (Spleen): 2.81 % ID/g; Ratio (Nucleic Acid [3]): 11.08; Ratio (Nucleic Acid [4]): 9.87; Drug uptake (Intestine): 9.14 % ID/g; Drug uptake (H9c2 [5]): 0.47%; Drug uptake (Stomach [6]): 2.49 % ID/g; Drug uptake (H9c2 [7]): 0.68%; Drug uptake (Muscle tissue [8]): 4.42 % ID/g; Drug uptake (Pancreas [9]): 5.44 % ID/g; Ratio (Nucleic Acid [10]): 2; Drug uptake (Bone): 3.37 % ID/g; Ratio (Nucleic Acid [11]): 3.71; Drug uptake [12]: Active; Drug uptake (Kidney [13]): 23.67 % ID/g; Drug uptake (Liver [14]): 1.33 % ID/g; Drug uptake (Lung): 7.69 % ID/g; Drug uptake (Stomach [15]): 3.98 % ID/g; Drug uptake (Stomach [16]): 4.72 % ID/g; Ratio (Nucleic Acid [17]): 4.36; Drug uptake (Stomach [18]): 3.75 % ID/g; Drug uptake (Pancreas [19]): 7.35 % ID/g; Ratio (Nucleic Acid [20]): 4.58; Drug uptake (Muscle tissue [21]): 6.46 % ID/g; Drug uptake (Kidney [22]): 36.05 % ID/g; Drug uptake (Heart [23]): Active; Drug uptake (Muscle tissue [24]): 5.27 % ID/g; Drug uptake (Liver [25]): 2.42 % ID/g; Drug uptake (Blood): 0.22 % ID/g; Drug uptake (Heart [26]): 19.33 % ID/g
